Compounds with a hit are over-represented: about 2.3% of the library has one in this group of screens.
TRPC4 act = TRPC4 (mouse) channel activation; Q9QUQ5; AID 2237; B-score at 10 µM; 310,000 compounds, 0.49% hits; HEK293 TRPC4beta/mu-opioid, Fluo4 calcium fluorescence; active compounds read high;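 active = B-score above 5 SD of library B-scores, and initial fluorescence ratio not above library mean plus 5 SD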;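 also: positive B-score marks a calcium rise read as TRPC4 activation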
Target sequence (Q9QUQ5 whole entry, looked up): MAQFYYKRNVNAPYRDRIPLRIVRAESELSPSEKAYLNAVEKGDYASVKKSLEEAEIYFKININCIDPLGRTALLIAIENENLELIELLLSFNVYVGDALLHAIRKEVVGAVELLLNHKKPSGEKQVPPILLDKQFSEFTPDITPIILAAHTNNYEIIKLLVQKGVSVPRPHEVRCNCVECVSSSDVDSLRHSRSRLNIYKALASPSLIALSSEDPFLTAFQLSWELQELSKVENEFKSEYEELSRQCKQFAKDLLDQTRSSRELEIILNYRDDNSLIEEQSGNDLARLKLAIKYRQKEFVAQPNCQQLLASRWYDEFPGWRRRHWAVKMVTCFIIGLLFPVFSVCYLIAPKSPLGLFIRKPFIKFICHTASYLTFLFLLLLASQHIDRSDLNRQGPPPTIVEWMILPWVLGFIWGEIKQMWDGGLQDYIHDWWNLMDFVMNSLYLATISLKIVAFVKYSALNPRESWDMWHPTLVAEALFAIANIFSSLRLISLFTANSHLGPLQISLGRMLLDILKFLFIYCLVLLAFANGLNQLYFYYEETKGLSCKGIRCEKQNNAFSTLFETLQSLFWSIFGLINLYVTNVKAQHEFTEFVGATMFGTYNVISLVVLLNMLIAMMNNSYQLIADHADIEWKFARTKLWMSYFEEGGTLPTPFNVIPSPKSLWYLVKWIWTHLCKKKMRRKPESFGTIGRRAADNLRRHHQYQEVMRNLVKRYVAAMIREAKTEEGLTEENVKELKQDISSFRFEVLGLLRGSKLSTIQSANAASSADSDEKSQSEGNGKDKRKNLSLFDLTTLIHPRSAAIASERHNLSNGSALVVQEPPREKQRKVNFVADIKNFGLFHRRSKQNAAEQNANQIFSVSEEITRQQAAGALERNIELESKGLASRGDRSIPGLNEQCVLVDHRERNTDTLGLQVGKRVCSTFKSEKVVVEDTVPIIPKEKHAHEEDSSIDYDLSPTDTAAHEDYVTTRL
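Incubation: 45 min room-temperature Fluo4 loading, 110 s read / System: HEK293 cells stably co-expressing mouse TRPC4beta and mu-opioid receptor / Signal: Fluo4 fluorescence, kinetic / Control set: buffer (low) and maximal DAMGO (high) / Measure: integrated baseline-normalised fluorescence ratio, converted to per-well B score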
TRPC6 inhibitor = inhibitors of mouse TRPC6 channel. Q61143. HEK293-TRPC6, membrane potential dye, ACh-evoked depolarization; active compounds read low. B-score at 10 µM. 310,000 compounds, 1.1% hits;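 active = B-score under library mean minus 3 SD, initial fluorescence not abnormally high, positive integrated signal ratio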;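 also: B-score derived from integrated fluorescence ratio over the kinetic read; more negative B-score means stronger inhibition of depolarization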
TRPC6 activator = mouse TRPC6 channel activation; Q61143; HEK293-TRPC6 membrane potential dye fluorescence; active compounds read high; B-score at 10 µM; 310,000 compounds, 0.13% hits; AID 2550;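 active = B-score of the integrated fluorescence ratio above library mean plus 3 SD, and starting fluorescence ratio within library mean plus 5 SD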;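 also: higher score means more depolarization so channel activation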
TRPC4 PAM = TRPC4 (mouse) allosteric potentiation; Q9QUQ5; HEK293 TRPC4beta/mu-opioid, DAMGO EC20, Fluo-4 Ca2+ flux; active compounds read high; B-score at 10 µM; 310,000 compounds, 0.42% hits; AID 2227;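 active = B-score of calcium response area above 5 SD of library B-scores, with initial fluorescence ratio within 5 SD of library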;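 also: B-score of integrated fluorescence ratio over time as area under calcium response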
TRPC4 block = TRPC4 (mouse) channel inhibition | HEK293 TRPC4beta/mu-opioid, DAMGO-evoked Fluo4 calcium flux; active compounds read low | B-score at 10 µM | 300,000 compounds, 0.39% hits;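 active = B-score over 3 SD under the library average, no early fluorescence shift, positive overall ratio signal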
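test system = HEK293 cells with stable TRPC4beta plus mu-opioid receptor expression | detection = Fluo4 Ca2+ flux fluorescence | read-out = integrated fluorescence ratio relative to baseline, converted to per-well B score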
* marks the source's active call; other numbers are inactive results; i = inactive.

SMILES	TRPC4 act	TRPC6 inhibitor	TRPC6 activator	TRPC4 PAM	TRPC4 block
CCOC(=O)c1c(CSc2ccccc2)n(C)c2cc(Br)c(OC)c(O)c12	i	i	i	i	i
COc1ccc(C(=O)Nc2nc(-c3cccs3)cs2)cc1	i	i	i	i	-7*
CC(NC(=O)c1ccccc1NC(=O)CN1CCc2ccccc2C1)c1ccccc1 (stereo unspecified)	i	i	i	15*	i
CCOc1ccc(N(CC(=O)NCc2ccccc2C)S(C)(=O)=O)cc1	i	i	i	i	i
Cc1cccc(N2CCN(C3CCCCC3NS(=O)(=O)c3ccccc3)CC2C)c1 (stereo unspecified)	i	i	i	i	i
CC(C)(CNC(=O)Cc1ccc(NS(=O)(=O)c2cccc(C(F)(F)F)c2)cc1)N1CCOCC1	i	i	i	i	i
Nc1nc2ccccc2n1CCOc1ccc(F)cc1	i	i	i	i	-6*
O=C(O)C1C2CCC(O2)C1C(=O)Nc1ccccc1Br (stereo unspecified)	i	i	i	i	i
COc1ccc(-c2csc(N(CCCN(C)C)C(=O)c3ccc(C(C)(C)C)cc3)n2)cc1	i	i	i	i	i
CC(=O)N1CCN(c2ccc(S(=O)(=O)NCCN(C(C)C)C(C)C)cc2[N+](=O)[O-])CC1	i	i	i	i	i
O=C(CSc1nc2sccc2c(=O)[nH]1)N1CCN(c2ccccc2)CC1	i	i	i	i	i
Cc1ccc(Cn2c(=N)c(C(=O)NC3CCCC3)cc3c(=O)n4ccccc4nc32)cc1	66*	i	i	78*	i
Cc1ccc(NC(=O)CN2CCc3ccccc3C2)cc1F	i	i	i	i	-7*
CN1CCC(=O)N([C@H](CSc2ccc(Br)cc2)Cc2ccccc2)CC1	79*	i	i	i	i
Cc1occc1C(=O)NNC(=S)NC(=O)COc1ccc(Cl)cc1Cl	87*	i	i	i	i
CCn1c(=O)cc(OCC(=O)N2CCN(c3cccc(C(F)(F)F)c3)CC2)c2ccccc21	i	i	i	11*	i
O=C(CCNC(=O)Cn1ccc2ccccc2c1=O)NCCN1CCN(c2cccc(Cl)c2)CC1	i	i	i	i	-6*
OCC1(CC2CCCCO2)CCN(Cc2ccccc2-c2ccco2)CC1 (stereo unspecified)	75*	i	i	i	i
CCOC(=O)N1CCN(C(=O)CCCn2nnnc2CN2CCC(C)CC2)CC1	i	i	i	i	i
CN1CCN(c2ncnc3c2[nH]c2ccc(F)cc23)CC1	i	i	i	i	i
COc1cc2c(cc1OC)C(COc1ccc(C(C)C)cc1)NCC2 (stereo unspecified)	i	i	i	i	i
COc1ccccc1N1CCN(C(=O)C2CCC(CNS(=O)(=O)c3ccc(NC(C)=O)cc3)CC2)CC1 (stereo unspecified)	i	i	i	i	i
CCOc1ccc(S(=O)(=O)N2CCN(C(=S)NC3CC3)CC2)cc1	i	i	i	18*	i
CCCCc1ccc(S(=O)(=O)NCCCN2CCCC2=O)cc1	i	i	i	i	i
CN(C)CCCN(C(=O)CCOc1ccccc1)c1nc2c(F)cccc2s1	i	-5.11*	i	i	i
SMILES	TRPC4 act	TRPC6 inhibitor	TRPC6 activator	TRPC4 PAM	TRPC4 block
COC(=O)CCCCCN1C(=O)/C(=C\c2ccncc2)SC1=S	i	i	i	10*	i
CC(C)c1[nH]nc2c1C(C1C=CCCC1)C(C#N)=C(N)O2 (stereo unspecified)	i	i	i	21*	i
c1ccc2c(CC3=NCCN3)cccc2c1	i	i	i	i	i
CN(Cc1ccc(OC(F)F)cc1)C(=O)c1ccc2c(=O)n3c(nc2c1)CCC3	i	i	i	i	i
COc1cccc(-n2nnnc2SCC(=O)Nc2ccc(NC(C)=O)cc2)c1	i	i	i	i	i
CC1CN(CCOCCOc2ccccc2-c2ccccc2)CC(C)O1 (stereo unspecified)	63*	i	i	i	i
[O-]/[N+](=C\c1ccco1)c1ccc(Cl)cc1	i	i	i	i	i
COc1ccccc1C(=O)NNC(=S)NC(=O)c1sc2ccccc2c1Cl	48*	i	i	i	-8*
Cc1ccccc1C(=O)NNC(=O)C1CCN(C(=O)Nc2ccccc2)CC1	i	i	i	i	i
Cc1ccc(NC(=O)CN(C)C(=O)CNC(=O)c2sc3ccccc3c2Cl)cc1	i	i	i	149*	i
CNC[C@H](O)c1ccc(O)c(O)c1	i	i	i	i	i
COc1ccc(CNC(=O)C2=CC(c3ccc(OC)c(OC)c3)=NS(=O)(=O)N2C)cc1	i	i	i	i	i
CCN(CC)CCCNCC(=O)Nc1ccc(OC)c(Cl)c1	65*	i	i	i	i
Nc1cc([N+](=O)[O-])cc2oc(-c3ccccc3)cc12	i	i	i	i	i
CCCSc1nnc(NC(=O)c2sc3nc(-c4cccs4)ccc3c2N)s1	i	i	i	i	i
CC(=O)c1cccc(N(C(=O)CNC(=O)c2ccco2)C(C(=O)NCC2CCCO2)c2ccccc2)c1 (stereo unspecified)	i	i	i	11*	i
CCN(CC)C(=O)CCc1nnc(CCc2c[nH]c3ccccc23)o1	i	i	i	i	i
Nc1ccc(Sc2ccc([N+](=O)[O-])cc2)cc1	i	i	i	i	-6*
CCOc1ccccc1N1CCN(C(=O)c2cn(CC3CCCCC3)nn2)CC1	i	i	i	i	i
Cc1cccc(C(=O)NNC(=S)NC(=O)c2cccs2)c1	212*	i	i	i	i
O=C(NCc1ccccc1)C1=C[C@H](c2ccc(C(F)(F)F)cc2)C[C@H](OCc2ccc(CO)cc2)O1	i	i	i	19*	i
COc1ccccc1CCC(=O)N(C)C1CCCN(Cc2ccccc2F)C1 (stereo unspecified)	i	i	i	i	i
O=C(C[n+]1ccc(C(=O)NCc2ccccc2)cc1)c1ccc(OC(F)F)cc1	i	i	i	10*	i
COc1cccc(OCCOCCNCCO)c1	89*	i	i	i	i
COC(=O)c1sccc1NC(=O)CSc1ccccc1NC(=O)CNC(C)C	i	i	i	i	-6*
Cc1ccc(NC2CCCN(C(=O)C3CCCC3)C2)cc1C (stereo unspecified)	i	i	i	i	i
CC1(C)Cc2c(C#N)c(NCc3ccco3)nc(-c3ccco3)c2CO1	i	i	i	i	i
COc1ccc(SC[C@H](Cc2ccccc2)N2CCN(C)CCC2=O)cc1	i	i	i	i	-8*

Screening data deposited in PubChem by Johns Hopkins Ion Channel Center.
